Test results: PMC3944088 (ACS chemical biology, 2013)

Assays:
[1] = tested on: c-MET; assay: Total c-MET levels in A549 cells; format: cell-based
In short: (§1)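 A549 cells were treated with the test compound or the reference pan-GSK3 inhibitor BIO (concentrations in μM), then lysates were immunoblotted for PARP-1 cleavage and total c-MET. In parallel, GSK3α and GSK3β were knocked down by siRNA, each alone, both combined, or with one siRNA targeting both, against a non-targeting control. These cells were blotted 72 hours post-transfection.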

[2] = tested on: A549 cells; assay: Apoptosis by PARP-1 cleavage in A549 cells; format: cell-based
In short: as §1

[3] = tested on: A549 NSCLC cells; assay: Cell viability of A549 NSCLC cells with GSK3 inhibitors; format: cell-based
In short: (§2)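 Viability read by ATP-based luminescence (CellTiter-Glo) after exposure of lung cancer cell lines to the test compound. For the GSK3 comparison in A549 cells, the known pan-GSK3 inhibitors BIO and LiCl were run alongside. Enantiomers were compared in A549 and H1648 cells.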

[4] = tested on: A549, H23 and H1648 NSCLC cell lines; assay: Dose-response inhibition of cellular viability in NSCLC cell lines; format: cell-based; conditions: for activity in inhibition of cellular viability (dose-response): A549, H23, H1648 NSCLC cell lines
In short: as §2

[5] = tested on: panel of 24 KRAS-mutant and wild-type lung cancer cell lines; assay: Cell viability screen across a panel of 24 lung cancer cell lines; format: cell-based; conditions: 0.5 and 2.5 μM
In short: as §2

[6] = target: T1, c-MET (Homo sapiens, UniProt P08581); assay: c-MET autophosphorylation in A549 cells; format: cell-based; conditions: 30 minute treatment, 250 nM for crizotinib, PHA-665752, PF-04217903
T1 sequence (P08581 25-1390): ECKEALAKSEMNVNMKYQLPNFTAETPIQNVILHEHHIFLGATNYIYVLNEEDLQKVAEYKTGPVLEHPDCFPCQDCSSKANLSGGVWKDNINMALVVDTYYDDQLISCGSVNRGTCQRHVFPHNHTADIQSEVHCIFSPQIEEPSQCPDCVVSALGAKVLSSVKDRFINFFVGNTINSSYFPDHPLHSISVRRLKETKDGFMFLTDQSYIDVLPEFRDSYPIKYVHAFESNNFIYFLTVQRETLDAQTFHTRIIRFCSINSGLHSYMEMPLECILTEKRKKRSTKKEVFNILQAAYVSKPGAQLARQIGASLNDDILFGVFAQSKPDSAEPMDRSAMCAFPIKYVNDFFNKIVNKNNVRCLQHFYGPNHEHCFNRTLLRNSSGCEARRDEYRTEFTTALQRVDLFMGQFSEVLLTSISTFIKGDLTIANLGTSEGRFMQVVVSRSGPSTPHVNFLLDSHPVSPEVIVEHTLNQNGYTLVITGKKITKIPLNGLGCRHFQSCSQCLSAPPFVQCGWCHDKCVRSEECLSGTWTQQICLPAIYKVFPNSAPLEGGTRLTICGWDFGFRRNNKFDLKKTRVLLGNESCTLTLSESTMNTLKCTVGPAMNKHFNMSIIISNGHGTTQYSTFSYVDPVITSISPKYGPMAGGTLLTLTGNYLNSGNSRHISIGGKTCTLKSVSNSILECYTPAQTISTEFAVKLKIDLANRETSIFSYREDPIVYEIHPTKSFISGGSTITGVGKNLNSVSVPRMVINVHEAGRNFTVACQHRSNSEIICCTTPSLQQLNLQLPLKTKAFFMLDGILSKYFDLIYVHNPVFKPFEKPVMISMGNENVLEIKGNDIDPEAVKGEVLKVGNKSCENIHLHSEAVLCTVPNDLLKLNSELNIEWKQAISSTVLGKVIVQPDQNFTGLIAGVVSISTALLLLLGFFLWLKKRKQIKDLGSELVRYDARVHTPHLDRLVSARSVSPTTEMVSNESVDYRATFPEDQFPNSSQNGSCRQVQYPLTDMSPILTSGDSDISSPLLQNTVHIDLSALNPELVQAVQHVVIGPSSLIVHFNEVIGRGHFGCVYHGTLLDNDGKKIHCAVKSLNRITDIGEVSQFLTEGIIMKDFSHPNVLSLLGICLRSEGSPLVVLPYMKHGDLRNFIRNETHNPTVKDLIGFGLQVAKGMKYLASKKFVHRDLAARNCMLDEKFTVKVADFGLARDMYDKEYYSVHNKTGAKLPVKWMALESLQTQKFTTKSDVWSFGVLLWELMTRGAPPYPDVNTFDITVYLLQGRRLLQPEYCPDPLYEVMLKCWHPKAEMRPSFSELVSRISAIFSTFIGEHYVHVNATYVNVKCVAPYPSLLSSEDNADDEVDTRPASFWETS

[7] = target: T1, c-MET; conditions: reported ref 8, 17; cited from earlier work
[8] = target: GSK3α (Homo sapiens, UniProt P49840); assay: In vitro kinase inhibition assay GSK3α; format: biochemical; conditions: Millipore and Reaction Biology platforms
Chain of GSK3α (P49840 whole entry): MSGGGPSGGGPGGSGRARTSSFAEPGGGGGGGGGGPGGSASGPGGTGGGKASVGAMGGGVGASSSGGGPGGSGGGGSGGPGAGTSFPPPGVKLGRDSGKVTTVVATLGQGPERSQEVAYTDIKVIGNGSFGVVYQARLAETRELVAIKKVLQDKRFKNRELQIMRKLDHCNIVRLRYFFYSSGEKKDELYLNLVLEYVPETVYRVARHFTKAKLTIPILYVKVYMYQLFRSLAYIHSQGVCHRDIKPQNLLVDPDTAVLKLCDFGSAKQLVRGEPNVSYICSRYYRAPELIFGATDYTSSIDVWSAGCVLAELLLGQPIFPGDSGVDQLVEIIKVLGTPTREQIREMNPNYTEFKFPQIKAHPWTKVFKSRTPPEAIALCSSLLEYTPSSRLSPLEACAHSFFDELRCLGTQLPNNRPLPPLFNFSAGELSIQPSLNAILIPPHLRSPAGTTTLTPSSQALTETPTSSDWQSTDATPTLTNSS

[9] = target: GSK3β (Homo sapiens, UniProt P49841); assay: In vitro kinase inhibition assay GSK3β; format: biochemical; conditions: Millipore and Reaction Biology platforms
Chain of GSK3β (P49841 whole entry): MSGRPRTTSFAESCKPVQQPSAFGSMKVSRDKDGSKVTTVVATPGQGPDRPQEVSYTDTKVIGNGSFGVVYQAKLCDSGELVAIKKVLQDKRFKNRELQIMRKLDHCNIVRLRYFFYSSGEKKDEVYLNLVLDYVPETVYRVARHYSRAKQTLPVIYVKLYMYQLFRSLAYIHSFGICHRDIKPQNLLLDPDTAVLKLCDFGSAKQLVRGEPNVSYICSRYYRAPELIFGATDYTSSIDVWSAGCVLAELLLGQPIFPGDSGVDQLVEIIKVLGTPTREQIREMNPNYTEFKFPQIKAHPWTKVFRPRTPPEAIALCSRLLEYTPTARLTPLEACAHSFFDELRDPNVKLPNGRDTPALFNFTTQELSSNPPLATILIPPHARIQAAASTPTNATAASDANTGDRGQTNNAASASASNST

[10] = tested on: MV-4–11 and RS4;11 MLL-rearranged leukemia cells; assay: β-catenin stabilisation and cell cycle in MLL-rearranged leukemia cells; format: cell-based
[11] = tested on: MV-4–11 MLL-rearranged leukemia cells; assay: Viability of MV-4–11 MLL-rearranged leukemia cells; format: cell-based; conditions: MV-4–11 cells
[12] = tested on: β-catenin; assay: Total β-catenin levels in A549 cells; format: cell-based; conditions: A549 cells after treatment
[13] = target: T1, c-MET; assay: In vitro kinase inhibition c-MET; format: biochemical
[14] = tested on: A549 cells; assay: Cell cycle analysis in A549 cells; format: cell-based
[15] = tested on: RS4;11 MLL-rearranged leukemia cells; assay: Viability of RS4; format: cell-based; conditions: RS4;11 cells

SMILES: O=C1Nc2cc(Br)ccc2/C1=C1/Nc2ccccc2/C1=N\O [BIO]
- c-MET levels upon treatment [1]: decreased c-MET levels
- apoptosis indicated by PARP-1 cleavage [2]: able to induce apoptosis in A549 cells, albeit slightly delayed
- antiproliferative activity in A549 cells [3]: showed antiproliferative activity

SMILES: [Cl-].[Li+] [LiCl]
- antiproliferative activity in A549 cells [3]: showed antiproliferative activity
- potency range of antiproliferative activity [3]: low millimolar activity

SMILES: OCCn1cc(-c2cnc3nnn(Cc4ccc5ncccc5c4)c3n2)cn1 [PF-04217903]
- activity in inhibition of cellular viability (dose-response) [4]: no measurable
- effect on cellular viability across lung cancer cell line panel [5]: no significant effects

SMILES: Cc1[nH]c(/C=C2\C(=O)Nc3ccc(S(=O)(=O)Cc4c(Cl)cccc4Cl)cc32)c(C)c1C(=O)N1CCC[C@@H]1CN1CCCC1 [PHA-665752]
- inhibition of c-MET autophosphorylation [6]: effectively inhibited

SMILES: COc1cc2nccc(Oc3ccc(NC(=O)C4(C(=O)Nc5ccc(F)cc5)CC4)cc3)c2cc1OC [cabozantinib]
- effect on cellular viability across lung cancer cell line panel [5]: no significant effects

SMILES: O=C1NC(=O)[C@H](c2cn3c4c(cccc24)CCC3)[C@H]1c1c[nH]c2ccccc12 [compound 7, (+)-3S,4S-tivantinib]
- activity against c-MET [7]: inactive
- IC50 for inhibition of GSK3α in vitro kinase activity [8]: significantly weaker inhibitor
- IC50 for inhibition of GSK3β in vitro kinase activity [9]: significantly weaker inhibitor
- activity in (−)-tivantinib-sensitive cell lines (cellular viability) ([4]; A549 and H1648 cells, compared with (−)-tivantinib): substantially weaker activity

SMILES: C[C@@H](Oc1cc(-c2cnn(C3CCNCC3)c2)cnc1N)c1c(Cl)ccc(F)c1Cl [crizotinib]
- activity in inhibition of cellular viability (dose-response) [4]: only weak activity
- effect on cellular viability across lung cancer cell line panel [5]: no significant effects

SMILES: O=C1NC(=O)[C@@H](c2cn3c4c(cccc24)CCC3)[C@@H]1c1c[nH]c2ccccc12 [tivantinib]
- c-MET levels upon treatment [1]: decreased c-MET levels
- cell cycle effect [10]: induced G1 cell cycle arrest
- β-catenin stabilisation [10]: stabilized β-catenin
- inhibition of viability [11]: potently inhibited viability
- apoptosis indicated by PARP-1 cleavage [2]: induce apoptosis
- total β-catenin levels [12]: increase in total β-catenin levels
- inhibition of c-MET (in vitro kinase) [13]: only weakly inhibited
- IC50 for inhibition of GSK3α in vitro kinase activity [8]: upper nanomolar range
- IC50 for inhibition of GSK3β in vitro kinase activity [9]: upper nanomolar range
- inhibition of c-MET autophosphorylation [6]: essentially no effect
- cell cycle effect [14]: G2/M cell cycle arrest
- inhibition of viability [15]: potently inhibited viability
- IC50 ([4]; read-out: IC50 for inhibition of cellular viability): ~500 nM
- effect on cellular viability across lung cancer cell line panel [5]: inhibited the viability of the majority of these
